# In ChEMBL document CHEMBL1122917, “Vinblastin-23-oyl amino acid derivatives: chemistry, physicochemical data, toxicity, and antitumor activities against P388 and L1210 leukemias” (J Med Chem, 1985):
# Columns and labels:
# Format in all cases: functional
# [1] = tested on: Mus musculus; experiment: Number of survivors on 60th day at dose 20 mg/kg/day in 10 mice implanted with P388 leukemia cell line; 0/10
# [2] = tested on: Mus musculus; experiment: Percent increase in life span of DBA2 mice after inoculation with L1210 leukemia intravenously at a dose of 40 mg/kg per day; conditions: route intravenous
# [3] = tested on: Mus musculus; experiment: Percent increase in life span of DBA2 mice after inoculation with L1210 leukemia intravenously at a dose of 45 mg/kg per day; conditions: route intravenous
# Procedure, shortened: (§1)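 Female DBA2 mice inoculated iv on day 0 with 10^4 L1210 cells; drugs given iv as sulfate salts in physiological saline, mostly once on day 1. %ILS from all deaths and survivors as (T/C × 100) − 100; survivors scored on days 30 and 60.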
# [4] = tested on: Mus musculus; experiment: Number of survivors on 60th day at dose 50 mg/kg/day in 9 mice implanted with P388 leukemia cell line; 0/9
# [5] = tested on: Mus musculus; experiment: Number of survivors of DBA2 mice on 30th day after inoculation with L1210 leukemia cell line intravenously at a dose of 40 mg/kg/day; 0/10; conditions: route intravenous
# [6] = tested on: Mus musculus; experiment: Number of survivors of DBA2 mice on 30th day after inoculation with L1210 leukemia cell line intravenously at a dose of 45 mg/kg/day; 0/10; conditions: route intravenous
# [7] = tested on: Mus musculus; experiment: Percent increase in life span at dose 20 mg/kg/day in 10 mice implanted with P388 leukemia cell line
# Procedure, shortened: (§2)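 Female DBA2 mice inoculated iv on day 0 with 10^4 P388 cells; single iv treatment on day 1 with drug as sulfate salt in physiological saline. Survival followed; %ILS from all deaths and survivors as (T/C × 100) − 100, maximal MST 30 days; survivors counted on days 30 and 60. Most experiments confirmed three times.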
# [8] = tested on: Mus musculus; experiment: Percent increase in life span at dose 30 mg/kg/day in 10 mice implanted with P388 leukemia cell line; procedure, shortened: as §2
# [9] = tested on: Mus musculus; experiment: Percent increase in life span at dose 40 mg/kg/day in 10 mice implanted with P388 leukemia cell line; procedure, shortened: as §2
# [10] = tested on: Mus musculus; experiment: Percent increase in life span at dose 45 mg/kg/day in 10 mice implanted with P388 leukemia cell line
# [11] = tested on: Mus musculus; experiment: Number of survivors on 60th day at dose 30 mg/kg/day in 10 mice implanted with P388 leukemia cell line; 0/10
# [12] = tested on: Mus musculus; experiment: Number of survivors on 60th day at dose 40 mg/kg/day in 10 mice implanted with P388 leukemia cell line; 0/10
# [13] = tested on: Mus musculus; experiment: Number of survivors on 60th day at dose 45 mg/kg/day in 10 mice implanted with P388 leukemia cell line; 0/10
# [14] = tested on: Mus musculus; experiment: Number of survivors on 30th day at dose 20 mg/kg/day in 10 mice implanted with P388 leukemia cell line; 0/10
# [15] = tested on: Mus musculus; experiment: Number of survivors on 30th day at dose 40 mg/kg/day in 10 mice implanted with P388 leukemia cell line; 0/10
# [16] = tested on: Mus musculus; experiment: Number of survivors on 30th day at dose 45 mg/kg/day in 10 mice implanted with P388 leukemia cell line; 2/10
# [17] = tested on: Mus musculus; experiment: Number of survivors of DBA2 mice on 60th day after inoculation with L1210 leukemia cell line intravenously at a dose of 40 mg/kg/day; 0/10; conditions: route intravenous
# [18] = tested on: Mus musculus; experiment: Number of survivors of DBA2 mice on 60th day after inoculation with L1210 leukemia cell line intravenously at a dose of 45 mg/kg/day; 0/10; conditions: route intravenous
# [19] = tested on: Mus musculus; experiment: Number of survivors on 30th day at dose 50 mg/kg/day in 9 mice implanted with P388 leukemia cell line; 0/9
# [20] = tested on: Mus musculus; experiment: Percent increase in life span at dose 50 mg/kg/day in 10 mice implanted with P388 leukemia cell line; procedure, shortened: as §2
# [21] = tested on: Mus musculus; experiment: Number of survivors on 30th day at dose 30 mg/kg/day in 10 mice implanted with P388 leukemia cell line; 1/10
# [22] = tested on: Mus musculus; experiment: Percent increase in life span at dose 6 mg/kg/day in 10 mice implanted with P388 leukemia cell line; procedure, shortened: as §2
# [23] = tested on: Mus musculus; experiment: Number of survivors on 60th day at dose 3 mg/kg/day in 10 mice implanted with P388 leukemia cell line
# [24] = tested on: Mus musculus; experiment: Percent increase in life span of DBA2 mice after inoculation with L1210 leukemia intravenously at a dose of 6 mg/kg per day; conditions: route intravenous; procedure, shortened: as §1
# [25] = tested on: Mus musculus; experiment: Percent increase in life span of DBA2 mice after inoculation with L1210 leukemia intravenously at a dose of 7 mg/kg per day; conditions: route intravenous; procedure, shortened: as §1
# [26] = tested on: Mus musculus; experiment: Number of survivors on 60th day at dose 6 mg/kg/day in 10 mice implanted with P388 leukemia cell line
# [27] = tested on: Mus musculus; experiment: Percent increase in life span at dose 7 mg/kg/day in 10 mice implanted with P388 leukemia cell line; procedure, shortened: as §2
# [28] = tested on: Mus musculus; experiment: Percent increase in life span at dose 8 mg/kg/day in 10 mice implanted with P388 leukemia cell line; procedure, shortened: as §2
# [29] = tested on: Mus musculus; experiment: Number of survivors of DBA2 mice on 30th day after inoculation with L1210 leukemia cell line intravenously at a dose of 6 mg/kg/day; 0/10; conditions: route intravenous
# [30] = tested on: Mus musculus; experiment: Number of survivors of DBA2 mice on 30th day after inoculation with L1210 leukemia cell line intravenously at a dose of 7 mg/kg/day; 0/10; conditions: route intravenous
# [31] = tested on: Mus musculus; experiment: Percent increase in life span at dose 9 mg/kg/day in 10 mice implanted with P388 leukemia cell line; procedure, shortened: as §2
# [32] = tested on: Mus musculus; experiment: Percent increase in life span at dose 3 mg/kg/day in 10 mice implanted with P388 leukemia cell line; procedure, shortened: as §2
# [33] = tested on: Mus musculus; experiment: Percent increase in life span at dose 5 mg/kg/day in 10 mice implanted with P388 leukemia cell line; procedure, shortened: as §2
# [34] = tested on: Mus musculus; experiment: Number of survivors on 60th day at dose 8 mg/kg/day in 10 mice implanted with P388 leukemia cell line; procedure, shortened: as §2
# [35] = tested on: Mus musculus; experiment: Number of survivors on 60th day at dose 9 mg/kg/day in 10 mice implanted with P388 leukemia cell line
# [36] = tested on: Mus musculus; experiment: Number of survivors on 60th day at dose 5 mg/kg/day in 10 mice implanted with P388 leukemia cell line
# [37] = tested on: Mus musculus; experiment: Number of survivors on 30th day at dose 3 mg/kg/day in 10 mice implanted with P388 leukemia cell line; 0/10
# [38] = tested on: Mus musculus; experiment: Number of survivors on 30th day at dose 5 mg/kg/day in 10 mice implanted with P388 leukemia cell line
# [39] = tested on: Mus musculus; experiment: Number of survivors on 60th day at dose 7 mg/kg/day in 10 mice implanted with P388 leukemia cell line; procedure, shortened: as §2
# [40] = tested on: Mus musculus; experiment: Number of survivors on 30th day at dose 6 mg/kg/day in 10 mice implanted with P388 leukemia cell line
# [41] = tested on: Mus musculus; experiment: Number of survivors of DBA2 mice on 60th day after inoculation with L1210 leukemia cell line intravenously at a dose of 6 mg/kg/day; 0/10; conditions: route intravenous
# [42] = tested on: Mus musculus; experiment: Number of survivors of DBA2 mice on 60th day after inoculation with L1210 leukemia cell line intravenously at a dose of 7 mg/kg/day; 0/10; conditions: route intravenous
# [43] = tested on: Mus musculus; experiment: Number of survivors on 30th day at dose 7 mg/kg/day in 10 mice implanted with P388 leukemia cell line
# [44] = tested on: Mus musculus; experiment: Number of survivors on 30th day at dose 8 mg/kg/day in 10 mice implanted with P388 leukemia cell line
# [45] = tested on: Mus musculus; experiment: Number of survivors on 30th day at dose 9 mg/kg/day in 10 mice implanted with P388 leukemia cell line
smiles,measurement,setting,value
CCOC(=O)[C@@H](Cc1c[nH]c2ccccc12)NC(=O)[C@@]1(O)[C@H](O)[C@]2(CC)C=CCN3CC[C@@]4(c5cc([C@@]6(C(=O)OC)C[C@H]7C[N@](CCc8c6[nH]c6ccccc86)C[C@](O)(CC)C7)c(OC)cc5N(C)[C@@]14C)[C@@H]32,Survivors,[1],0
same,ILS at 40 mg/kg/day,[2],21.8%
same,ILS at 45 mg/kg/day,[3],34.6%
same,Survivors,[4],0
same,Survivors,[5],0
same,Survivors,[6],0
same,ILS at 20 mg/kg/day,[7],18.7%
same,ILS at 30 mg/kg/day,[8],41.4%
same,ILS at 40 mg/kg/day,[9],53.8%
same,ILS at 45 mg/kg/day,[10],85%
same,Survivors,[11],0
same,Survivors,[12],0
same,Survivors,[13],0
same,Survivors,[14],0
same,Survivors,[15],0
same,Survivors,[16],2
same,Survivors,[17],0
same,Survivors,[18],0
same,Survivors,[19],0
same,ILS at 50 mg/kg/day,[20],59%
same,Survivors,[21],1
CC[C@H](C)[C@H](NC(=O)[C@@]1(O)[C@H](O)[C@]2(CC)C=CCN3CC[C@@]4(c5cc([C@@]6(C(=O)OC)C[C@H]7C[N@](CCc8c6[nH]c6ccccc86)C[C@](O)(CC)C7)c(OC)cc5N(C)[C@@]14C)[C@@H]32)C(=O)OC,ILS at 6 mg/kg/day,[22],118%
same,Survivors,[23],0
same,ILS at 6 mg/kg/day,[24],65.7%
same,ILS at 7 mg/kg/day,[25],64%
same,Survivors,[26],0
same,ILS at 7 mg/kg/day,[27],164%
same,ILS at 8 mg/kg/day,[28],149%
same,Survivors,[29],0
same,Survivors,[30],0
same,ILS at 9 mg/kg/day,[31],48.3%
same,ILS at 3 mg/kg/day,[32],41.3%
same,ILS at 5 mg/kg/day,[33],66.5%
same,Survivors,[34],3
same,Survivors,[35],4
same,Survivors,[36],1
same,Survivors,[37],0
same,Survivors,[38],3
same,Survivors,[39],2
same,Survivors,[40],3
same,Survivors,[41],0
same,Survivors,[42],0
same,Survivors,[43],5
same,Survivors,[44],3
same,Survivors,[45],4
